Most compounds without a hit are left out; they make up all but 0.64% or so of the library.
PMI act hi M6P: human PMI activators, high substrate, primary screen, biochemical, fluorescence intensity, near-saturating mannose 6-phosphate | Mannose-6-phosphate isomerase (Homo sapiens), P34949 | coupled PMI enzyme assay, resazurin fluorescence, 20 min; active compounds read high; 1 = untreated enzyme, 0 = substrate-free blank | activation factor at 20 µM | actives 0.34% (n = 190,000) | AID 1216, 2008;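 active = activation factor of 2 or more at 20 µM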
Target sequence (P34949 whole entry, looked up): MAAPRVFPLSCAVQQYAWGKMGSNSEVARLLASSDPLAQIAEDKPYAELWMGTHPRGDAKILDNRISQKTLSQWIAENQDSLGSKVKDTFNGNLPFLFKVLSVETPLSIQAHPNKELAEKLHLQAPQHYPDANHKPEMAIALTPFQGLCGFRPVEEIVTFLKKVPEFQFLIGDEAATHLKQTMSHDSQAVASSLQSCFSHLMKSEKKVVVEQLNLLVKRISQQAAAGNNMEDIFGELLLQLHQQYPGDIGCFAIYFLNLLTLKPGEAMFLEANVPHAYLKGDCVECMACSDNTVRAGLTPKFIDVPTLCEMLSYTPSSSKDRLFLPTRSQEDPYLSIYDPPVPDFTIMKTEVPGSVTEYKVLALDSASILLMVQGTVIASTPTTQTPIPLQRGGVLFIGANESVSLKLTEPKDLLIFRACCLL
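Test system – human PMI in coupled enzyme assay · Timing – 20 min incubation at room temperature · Detection – Diaphorase-driven resazurin-to-resorufin fluorescence, excitation 544, emission 590 nm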
TNAP inh no acc: human TNAP enzyme inhibitors, primary screen, biochemical, luminescent, no phosphate acceptor, uHTS | purified TNAP, CDP-star luminescence, 30 min | AID 1012, 2008 | inhibition, % at 20 µM | Alkaline phosphatase, tissue-nonspecific isozyme (Homo sapiens), P05186 | actives 0.26% (n = 200,000);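 active = tissue-nonspecific alkaline phosphatase inhibition above about 50% at 20 µM in the single-dose screen, limit read from the data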;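 also: 0% = DMSO negative control and 100% = EDTA positive control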
TNAP inh hiacc: human TNAP enzyme inhibitors, primary screen, biochemical, luminescent, high phosphate acceptor level, uHTS; Alkaline phosphatase, tissue-nonspecific isozyme (Homo sapiens), P05186; purified TNAP, CDP-star luminescence, 1 M DEA; inhibition, % at 20 µM; actives 0.03% (n = 200,000);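 active = over 50% inhibition of tissue-nonspecific alkaline phosphatase at 20 µM in the single-dose screen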;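 also: plate controls were DMSO wells for no effect and EDTA-quenched wells as full inhibition for full effect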
PMI act: activators of human PMI, primary screen, biochemical, fluorescence intensity, near-Km mannose 6-phosphate; Mannose-6-phosphate isomerase (Homo sapiens), P34949; activation factor at 20 µM; purified human PMI, coupled resazurin fluorescence, 20 min; active compounds read high; 1 = vehicle control, 0 substrate-free wells; AID 1214, 2008; actives 0.005% (n = 190,000);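 active = activation factor of 2 or more at 20 µM, relative to plate controls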
TNAP act hi DEA: TNAP activators at high phosphate acceptor level, primary screen, biochemical, luminescence, uHTS; 200,000 tested, under 10 active; AID 1136, 2008; Alkaline phosphatase, tissue-nonspecific isozyme (Homo sapiens), P05186; activation factor at 20 µM; purified TNAP, CDP-star luminescence, 1 M DEA, 30 min; active compounds read high; 0 = EDTA background, 1 = DMSO-only activity;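 active = activation factor at least 2 at 20 µM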
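Test system – human TNAP · Doses – 20 µM single point · Incubation – 30 min, room temperature · Signal – luminescent substrate turnover signal · Read-out basis – activation factor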
Active calls of the source: *; . = no result shown.

SMILES | PMI act hi M6P | TNAP inh no acc | TNAP inh hiacc | PMI act | TNAP act hi DEA
CC(=O)N/C(=C/c1ccc2c(c1)OCO2)C(=O)NCc1ccccc1 | 1 | 67* | -1 | 0.9 | 1
COc1ccc(C2=NN(C(N)=S)C(c3ccco3)C2)cc1 (configuration not stated) | 0.6 | -4 | 2 | 0.8 | 1
c1ccc(-c2nc(CSc3n[nH]c(-c4cccs4)n3)cs2)cc1 | 1.1 | 60* | -5 | 1 | 1.1
[O-]C1=N/[N+](=C/c2ccc(Cl)cc2)CC1 | 2* | -1 | 0 | 1.5 | 1
O=c1cc(-c2ccc([N+](=O)[O-])cc2)nc2cc(-c3ccc(Cl)cc3)[nH]n12 | 1.1 | 51* | 3 | 1.1 | 1
CC1(C)Cc2[nH]c(=S)c(C#N)cc2CO1 | 1.5 | -10 | -5 | 1.4 | 1.1
NC(=S)N/N=C/c1coc2c(ccc3ccccc32)c1=O | 0.9 | -25 | 6 | 1 | 0.9
CCOc1cc(C(c2c(C)[nH][nH]c2=O)c2c(C)[nH][nH]c2=O)ccc1OCc1ccc([N+](=O)[O-])cc1 | 0.8 | -53 | 13 | 0.8 | 0.9
CCCSc1nc2cc(C)c(C)cc2n1CC(C)O (configuration not stated) | 2.3* | -10 | -3 | 1.6 | 1
COc1ccc(NC(=O)COc2nc3ccccc3nc2N2CCOCC2)c(OC)c1 | 1.1 | -7 | -4 | 1.1 | 1
Nc1nc(CN2CCN(c3ccccc3F)CC2)nc(N2CCCc3ccccc32)n1 | 1 | -8 | -7 | 1 | 1.1
Cc1ccccc1C(=O)NNC(=O)CSc1nc(-c2ccccc2)cc(=O)[nH]1 | 1.1 | 75* | -4 | 1.1 | 1
COc1ccc(-c2[nH]ncc2CN(C)C(C)c2ccncn2)c(F)c1 (configuration not stated) | 1 | 63* | -5 | 0.9 | 1.1
Cc1ccc(N=C2NC(=O)C(CC(=O)O)S2)cc1 (configuration not stated) | 1 | 64* | -4 | 1 | 1
CC(C)n1c(-c2ccccc2F)n[nH]c1=S | 1.1 | 69* | 3 | 1 | 1
c1ccc(-c2cn3nc(-c4ccccc4)cnc3n2)cc1 | 2.6* | 14 | 0 | 1.8 | 1
Cc1ccc(C)c2nc(N3CCCC3)c(C#N)cc12 | 2* | -20 | -8 | 1.1 | 1.1
COc1ccc(OC)c(/C=N/NC(=O)CCc2ccc(O)c(O)c2)c1 | 0.7 | 62* | 14 | 0.6 | 0.9
O=C(CSc1ncn[nH]1)Nc1nc(-c2ccccc2)ns1 | 1 | 76* | -3 | 0.9 | 1
O=C1NCCC/C1=N/Nc1ccc(F)cc1 | 2.2* | -9 | -4 | 1.6 | 1
Cc1nc(CC(=O)c2ccc(O)cc2O)cs1 | 1 | 3 | -1 | 1 | 1
Cc1c(N/N=C(\C#N)C(=O)c2ccccc2)c(=O)n(-c2ccccc2)n1C | 2.1* | -80 | 30 | 1.6 | 0.7
CC(C)(C)C1CCC(=NNC(=S)NCc2ccccc2)CC1 (configuration not stated) | 2* | -10 | 0 | 1.8 | 1
O=c1c2ccccc2cnn1Cc1n[nH]c(=S)n1-c1ccc(F)c(Cl)c1 | 1 | 1 | -4 | 1 | 1
N#Cc1cc2c([nH]c1=S)CCCC2 | 2* | -4 | -4 | 1.8 | 1
SMILES | PMI act hi M6P | TNAP inh no acc | TNAP inh hiacc | PMI act | TNAP act hi DEA
S=c1[nH]nc(-c2ccco2)n1/N=C/c1ccccn1 | 0.9 | -13 | -5 | 0.8 | 1.1
Cc1cc(C)n(CCN(C)Cc2cn[nH]c2-c2ccc(F)cc2F)n1 | 0.9 | 46 | -8 | 0.9 | 1.1
CCC(C)(C)C1CCC(=NNC(=S)Nc2ccccc2)CC1 (configuration not stated) | 2.3* | -24 | 2 | 1.7 | 1
N#Cc1c(-c2ccncc2)c2c([nH]c1=S)CCCC2 | 1.1 | 0 | 3 | 1.1 | 1
COc1ccccc1Nc1nc(-c2c(C)[nH]c3ccccc23)cs1 | 2* | 2 | -2 | 1.2 | 1
CCCc1nc2ccccc2c(=O)n1-c1ccc(C(=O)OCC)cc1 | . | -11 | -4 | . | 1
COc1ccc(-c2[nH]ncc2CN(CCO)Cc2cccs2)c(F)c1 | 1 | 69* | -6 | 1 | 1.1
CCOC(=O)c1cc(-c2cccc([N+](=O)[O-])c2)n[nH]1 | 0.9 | 62* | -2 | 0.9 | 1
COc1ccc(-c2cc(C(=O)O)[nH]n2)cc1OC | 0.9 | -2 | -3 | 0.9 | 1
CCOC(=O)Cc1cc(=O)n2[nH]c(-c3ccc(Cl)cc3)cc2n1 | 1 | 10 | -4 | 1 | 1
CCc1ccc2[nH]c(=O)c(C(c3nnnn3CC3CCCO3)N3CCN4CCCC4C3)cc2c1 (configuration not stated) | 1.7 | -7 | 0 | 1.3 | 1
C/C(=N\NC(=O)c1ccc([N+](=O)[O-])cc1)c1cc2ccccc2oc1=O | 1.1 | -2 | 14 | 1.1 | 0.9
COc1cc(CCC(=O)Nc2ccc(Br)c(C(F)(F)F)c2)cc(OC)c1OC | 0.9 | -15 | -2 | 0.8 | 1
CCCCSc1nc(C)[nH]c1[N+](=O)[O-] | 2* | -11 | -2 | 1.7 | 1
COc1ccc(-c2nc(N)n[nH]2)cc1 | 1 | 63* | -3 | 0.9 | 1
CCOC(=O)C(=NC(C)CC)NNc1ccc(Br)cc1 (configuration not stated) | 2.7* | 4 | -2 | 1.6 | 1
CSc1nnc(-c2ccccc2Cl)n1N | 1.2 | 2 | -7 | 1.1 | 1.1
CCN(CC)c1ccc(C(=O)O)cc1 | 1 | -2 | 7 | 1 | 0.9
Cc1ccc(SCC(=O)N2c3ccccc3Sc3ccccc32)cc1 | 0.9 | -10 | -9 | 0.9 | 1.1
Cc1ccc([N+](=O)[O-])cc1NCC(=O)NN | 0.9 | 79* | 0 | 1 | 1
CC(C)(C)c1nc2ccccc2c2nnc(SCC(=O)Nc3nccs3)n12 | 1 | 4 | -2 | 0.9 | 1
COc1ccc(C2C=C(Nc3ccccc3)C(=O)N2c2ccccc2)cc1OC (configuration not stated) | 1.8 | -14 | 1 | 1.4 | 1
Nc1cc(=O)[nH]c(SCc2csc(-c3ccccc3)n2)n1 | 0.9 | -17 | -3 | 1 | 1
